Data from the M2OR odorant receptor database.

Tested on: OR4D2
Conditions: stereoisomer not certain
Summary of the method: (§1)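 Transient luciferase assays in mammalian cell lines were common, though methods varied by source. The values come from published papers and their supplementary material, with extra details from the original authors when needed. Responsive refers to a measured signal the original authors judged statistically different from baseline, and non-responsive (inactive) to the remainder.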
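Further: active if original authors judged signal statistically different from baseline.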

OR4D2, sequence (as listed by the source): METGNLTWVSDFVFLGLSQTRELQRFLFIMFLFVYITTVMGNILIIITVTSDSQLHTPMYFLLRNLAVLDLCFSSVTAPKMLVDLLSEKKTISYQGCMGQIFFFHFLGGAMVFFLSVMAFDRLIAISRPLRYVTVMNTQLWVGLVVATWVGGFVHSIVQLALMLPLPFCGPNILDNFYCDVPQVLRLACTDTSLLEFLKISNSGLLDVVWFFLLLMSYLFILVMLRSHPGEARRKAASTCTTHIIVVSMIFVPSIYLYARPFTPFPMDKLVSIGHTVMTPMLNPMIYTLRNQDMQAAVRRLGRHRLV

Odorant receptor agonist call, inactive:
CCCC(S)CCOC(C)=O (stereo not drawn), CC1=NC(C)C(C)S1 (stereo not drawn), CC1=C(O)C(=O)OC1C (stereo not drawn), CCCCCCC=CCCC=O, CC1=C(O)C(=O)C(C)O1 (stereo not drawn), Cc1cnc(C)c(C)n1, CCC1OC(C)=C(O)C1=O (stereo not drawn), CCC1OC(=O)C(O)=C1C (stereo not drawn)

Molecular target: OR4D5 (Homo sapiens) (UniProt Q8NGN0)
Conditions: stereoisomer not certain
Summary of the method: as §1

OR4D5 (Homo sapiens), sequence (Q8NGN0 whole entry): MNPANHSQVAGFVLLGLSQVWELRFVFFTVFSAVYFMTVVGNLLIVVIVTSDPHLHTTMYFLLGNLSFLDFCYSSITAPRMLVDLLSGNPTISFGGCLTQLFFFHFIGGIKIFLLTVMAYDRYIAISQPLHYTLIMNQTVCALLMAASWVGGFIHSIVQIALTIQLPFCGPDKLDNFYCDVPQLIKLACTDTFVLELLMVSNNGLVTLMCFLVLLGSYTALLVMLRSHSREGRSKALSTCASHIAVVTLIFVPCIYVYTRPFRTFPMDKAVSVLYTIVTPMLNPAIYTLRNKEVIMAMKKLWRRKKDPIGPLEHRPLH

Odorant receptor agonist call, inactive:
CCCCCC(=O)C(C)C(C)=O (stereo not drawn), CC(CO)CS (stereo not drawn), CCCC(S)CCOC(C)=O (stereo not drawn), CC1=NC(C)C(C)S1 (stereo not drawn), CC1=C(O)C(=O)OC1C (stereo not drawn), CCCCC(S)C(C)CO (stereo not drawn), CC1CCCCCCCCCCCCC(=O)C1 (stereo not drawn), CC(=O)c1c(C)c([N+](=O)[O-])c(C(C)(C)C)c([N+](=O)[O-])c1C, CCCCCCC=CCCC=O, CC1=C(O)C(=O)C(C)O1 (stereo not drawn), Cc1cnc(C)c(C)n1, CCC1OC(C)=C(O)C1=O (stereo not drawn), CCC(S)C(C)CO (stereo not drawn), CCC1OC(=O)C(O)=C1C (stereo not drawn), CCCCCC(S)C(C)CO (stereo not drawn)
